Measured values from ChEMBL document CHEMBL2163218, “Design, synthesis, and biological and structural evaluations of novel HIV-1 protease inhibitors to combat drug resistance” (J Med Chem, 2012).
pEC50, pKi: −log10 of the molar value.

Legend:
[1] = system: Human immunodeficiency virus 1; assay: Antiviral activity against multidrug resistant HIV1 MDR1 containing protease M46I, I54V, V82A and L90M mutant infected in HEK293 cells assessed as reduction in viral replication incubated for 48 hrs by luciferase reporter based assay; format: functional, organism-based; details: Human immunodeficiency virus 1, MDR1, HEK293, 48 h
[2] = system: Human immunodeficiency virus 1; assay: Antiviral activity against wild type HIV1 clade A isolated form HIV1 patient infected in HEK293 cells assessed as reduction in viral replication incubated for 48 hrs by luciferase reporter based assay; format: functional, organism-based; details: Human immunodeficiency virus 1, clade A, HEK293, 48 h
[3] = system: Human immunodeficiency virus 1; assay: Antiviral activity against multidrug resistant HIV1 MDRC4 infected in HEK293 cells assessed as reduction in viral replication incubated for 48 hrs by luciferase reporter based assay; format: functional, organism-based; details: Human immunodeficiency virus 1, MDRC4, HEK293, 48 h
[4] = system: Human immunodeficiency virus 1; assay: Antiviral activity against wild type HIV1 clade C isolated form HIV1 patient infected in HEK293 cells assessed as reduction in viral replication incubated for 48 hrs by luciferase reporter based assay; format: functional, organism-based; details: Human immunodeficiency virus 1, clade C, HEK293, 48 h
[5] = system: Human immunodeficiency virus 1; assay: Antiviral activity against wild type HIV1 clade B isolated form HIV1 patient infected in HEK293 cells assessed as reduction in viral replication incubated for 48 hrs by luciferase reporter based assay; format: functional, organism-based; details: Human immunodeficiency virus 1, clade B, HEK293, 48 h
[6] = system: Human immunodeficiency virus 1; assay: Antiviral activity against wild type HIV1 infected in HEK293 cells assessed as reduction in viral replication incubated for 48 hrs by luciferase reporter based assay; format: functional, organism-based; details: Human immunodeficiency virus 1, HEK293, 48 h
[7] = molecular target: Protease (Human immunodeficiency virus 1, UniProt Q9YQ12); assay: Inhibition of wild type HIV1 protease by FRET assay
Protease, sequence (Q9YQ12 whole entry): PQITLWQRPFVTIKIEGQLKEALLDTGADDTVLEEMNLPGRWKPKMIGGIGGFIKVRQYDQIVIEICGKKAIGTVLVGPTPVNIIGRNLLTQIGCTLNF
Summary of the method: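 Recombinant HIV-1 protease Q7K, desalted into 20 mM sodium acetate pH 5, apparent concentration ~50 nM (UV 280 nm). Inhibitors in DMSO, 12 concentrations, added with protease to buffer pH 4.7 (0.1 M NaOAc, 1 M NaCl, 1 mM EDTA, 1 mM DTT, 2% DMSO, 1 mg/mL BSA). Cleavage started by injecting EDANS/DABCYL peptide substrate. Ki from initial velocities fitted to the Morrison equation.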

[8] = molecular target: Human immunodeficiency virus type 1 protease (Human immunodeficiency virus 1, UniProt Q72874, A71V/I50V); assay: Inhibition of HIV1 protease I50V, A71V mutant by FRET assay
[9] = molecular target: Human immunodeficiency virus type 1 protease (Human immunodeficiency virus 1, UniProt Q72874, A71V/G73S/I84V/L10I/L63P/L90M); assay: Inhibition of HIV1 protease L10I, L63P, A71V, G73S, I84V, L90M mutant by FRET assay
[10] = molecular target: Human immunodeficiency virus type 1 protease (Human immunodeficiency virus 1, UniProt Q72874, G48V/I54V/L10I/L63P/V82A); assay: Inhibition of HIV1 protease L10I, G48V, I54V, L63P and V82A mutant by FRET assay

| SMILES | pEC50 [1] | pEC50 [2] | pEC50 [3] | pEC50 [4] | pEC50 [5] | pEC50 [6] | pKi [7] | other results |
| --- | --- | --- | --- | --- | --- | --- | --- | --- |
| CC(C)CN(C[C@@H](O)[C@H](Cc1ccccc1)NC(=O)O[C@H]1CCOC1)S(=O)(=O)c1ccc(N)cc1 | 7.81 | 8.59 | 7.76 | 8.43 | 8.74 | 8.52 | – | – |
| CC(C)CN(C[C@@H](O)[C@H](Cc1ccccc1)NC(=O)O[C@H]1CO[C@H]2OCC[C@H]21)S(=O)(=O)c1ccc(N)cc1 | 9.64 | 9.52 | – | 9.74 | 9.82 | 9.60 | – | – |
| CCCCCN(C[C@@H](O)[C@H](Cc1ccccc1)NC(=O)OCCN1CCNC1=O)S(=O)(=O)c1ccc(OC)cc1 | – | – | – | – | – | – | 9.40 | – |
| CCCCCN(C[C@@H](O)[C@H](Cc1ccccc1)NC(=O)OCCN1CCOC1=O)S(=O)(=O)c1ccc(OC)cc1 | 6.52 | 6.90 | 6.58 | 6.80 | 7.28 | 7.11 | 11.10 | – |
| CCCCCN(C[C@@H](O)[C@H](Cc1ccccc1)NC(=O)O[C@@H]1CCOC1=O)S(=O)(=O)c1ccc(OC)cc1 | – | – | – | – | – | – | 7.18 | – |
| CCCCCN(C[C@@H](O)[C@H](Cc1ccccc1)NC(=O)OC[C@@H]1CCC(=O)N1)S(=O)(=O)c1ccc(OC)cc1 | – | – | – | – | – | – | 9.20 | – |
| CCCCCN(C[C@@H](O)[C@H](Cc1ccccc1)NC(=O)O[C@H](C)CC(=O)OC)S(=O)(=O)c1ccc2ncsc2c1 | – | – | – | – | – | – | 7.94 | pKi [8]: 6.92; pKi [9]: 7.34; pKi [10]: 6.74 |
| CCCCCN(C[C@@H](O)[C@H](Cc1ccccc1)NC(=O)OCCNC(=O)C(F)(F)F)S(=O)(=O)c1ccc2ncsc2c1 | – | – | – | – | – | – | 7.71 | – |
| CCCCCN(C[C@@H](O)[C@H](Cc1ccccc1)NC(=O)OCCNC(=O)C(Cl)Cl)S(=O)(=O)c1ccc2ncsc2c1 | 6.60 | 7.10 | 6.55 | 7.17 | 7.52 | 7.42 | – | – |
| CCCCCN(C[C@@H](O)[C@H](Cc1ccccc1)NC(=O)O[C@H](C)CCC(C)=O)S(=O)(=O)c1ccc2ncsc2c1 | – | – | – | – | – | – | 8.47 | – |
| CCCCCN(C[C@@H](O)[C@H](Cc1ccccc1)NC(=O)OCCNC(=O)OC(C)(C)C)S(=O)(=O)c1ccc2ncsc2c1 | – | – | – | – | – | – | 8.89 | – |
| CCCCCN(C[C@@H](O)[C@H](Cc1ccccc1)NC(=O)OC[C@@H](C)C(=O)OC)S(=O)(=O)c1ccc2ncsc2c1 | – | – | – | – | – | – | 8.48 | – |
| CCCCCN(C[C@@H](O)[C@H](Cc1ccccc1)NC(=O)OCCN1CCNC1=O)S(=O)(=O)c1ccc2ncsc2c1 | 6.63 | 7.00 | 6.56 | 6.89 | 7.27 | 7.08 | 9.66 | – |
| CCCCCN(C[C@@H](O)[C@H](Cc1ccccc1)NC(=O)OCCN1CCOC1=O)S(=O)(=O)c1ccc2ncsc2c1 | 6.59 | 7.02 | 6.38 | 6.92 | 7.39 | 7.14 | 10.77 | – |
| CCCCCN(C[C@@H](O)[C@H](Cc1ccccc1)NC(=O)O[C@@H]1CCOC1=O)S(=O)(=O)c1ccc2ncsc2c1 | – | – | – | – | – | – | 7.38 | – |
| CCCCCN(C[C@@H](O)[C@H](Cc1ccccc1)NC(=O)OC[C@@H]1CCC(=O)N1)S(=O)(=O)c1ccc2ncsc2c1 | 6.89 | 7.08 | 6.76 | 7.02 | 7.35 | 7.23 | – | – |
| CC[C@H](C)CN(C[C@@H](O)[C@H](Cc1ccccc1)NC(=O)OCCNC(=O)C(F)(F)F)S(=O)(=O)c1ccc2ncsc2c1 | – | – | – | – | – | – | 8.04 | – |
| CC[C@H](C)CN(C[C@@H](O)[C@H](Cc1ccccc1)NC(=O)OCCNC(=O)C(Cl)Cl)S(=O)(=O)c1ccc2ncsc2c1 | 6.84 | 7.19 | 6.72 | 7.06 | 7.54 | 7.37 | – | – |
| CC[C@H](C)CN(C[C@@H](O)[C@H](Cc1ccccc1)NC(=O)OCCNC(=O)OC(C)(C)C)S(=O)(=O)c1ccc2ncsc2c1 | 6.12 | 6.64 | 6.04 | 6.48 | 6.74 | 6.70 | – | – |

| SMILES | pEC50 [1] | pEC50 [2] | pEC50 [3] | pEC50 [4] | pEC50 [5] | pEC50 [6] | pKi [7] | other results |
| --- | --- | --- | --- | --- | --- | --- | --- | --- |
| CC[C@H](C)CN(C[C@@H](O)[C@H](Cc1ccccc1)NC(=O)OC[C@@H](C)C(=O)OC)S(=O)(=O)c1ccc2ncsc2c1 | – | – | – | – | – | – | 8.86 | – |
| CC[C@H](C)CN(C[C@@H](O)[C@H](Cc1ccccc1)NC(=O)OCCN1CCNC1=O)S(=O)(=O)c1ccc2ncsc2c1 | 7.30 | 7.50 | 7.06 | 7.31 | 7.67 | 7.46 | – | – |
| CC[C@H](C)CN(C[C@@H](O)[C@H](Cc1ccccc1)NC(=O)OCCN1CCOC1=O)S(=O)(=O)c1ccc2ncsc2c1 | 7.49 | 7.67 | 7.13 | 7.44 | 7.92 | 7.48 | 11.30 | – |
| CC[C@H](C)CN(C[C@@H](O)[C@H](Cc1ccccc1)NC(=O)OC[C@@H]1CCC(=O)N1)S(=O)(=O)c1ccc2ncsc2c1 | 7.68 | 7.60 | 7.45 | 7.88 | 7.79 | 7.81 | – | – |
| CCCCCN(C[C@@H](O)[C@H](Cc1ccccc1)NC(=O)O[C@H](C)CC(=O)OC)S(=O)(=O)c1ccc(OC)cc1 | – | – | – | – | – | – | 7.76 | – |
| CCCCCN(C[C@@H](O)[C@H](Cc1ccccc1)NC(=O)OCCNC(=O)C(F)(F)F)S(=O)(=O)c1ccc(OC)cc1 | – | – | – | – | – | – | 7.50 | – |
| CCCCCN(C[C@@H](O)[C@H](Cc1ccccc1)NC(=O)O[C@H](C)CCC(C)=O)S(=O)(=O)c1ccc(OC)cc1 | – | – | – | – | – | – | 8.16 | – |
| CCCCCN(C[C@@H](O)[C@H](Cc1ccccc1)NC(=O)OCCNC(=O)OC(C)(C)C)S(=O)(=O)c1ccc(OC)cc1 | – | – | – | – | – | – | 8.53 | – |
| CC[C@H](C)CN(C[C@@H](O)[C@H](Cc1ccccc1)NC(=O)OC(C)(C)C)S(=O)(=O)c1ccc2ncsc2c1 | – | – | – | – | – | – | 9.61 | – |
| CC[C@H](C)CN(C[C@@H](O)[C@H](Cc1ccccc1)NC(=O)OCCNC(=O)C(F)(F)F)S(=O)(=O)c1ccc(OC)cc1 | – | – | – | – | – | – | 7.92 | – |
| CC[C@H](C)CN(C[C@@H](O)[C@H](Cc1ccccc1)NC(=O)OCCNC(=O)C(Cl)Cl)S(=O)(=O)c1ccc(OC)cc1 | 6.91 | 7.29 | 6.80 | 7.07 | 7.51 | 7.41 | – | – |
| CC[C@H](C)CN(C[C@@H](O)[C@H](Cc1ccccc1)NC(=O)O[C@H](C)CCC(C)=O)S(=O)(=O)c1ccc(OC)cc1 | – | – | – | – | – | – | 9.37 | – |
| CC[C@H](C)CN(C[C@@H](O)[C@H](Cc1ccccc1)NC(=O)OCCNC(=O)OC(C)(C)C)S(=O)(=O)c1ccc(OC)cc1 | – | – | – | – | – | – | 8.70 | – |
| CC[C@H](C)CN(C[C@@H](O)[C@H](Cc1ccccc1)NC(=O)OC[C@@H](C)C(=O)OC)S(=O)(=O)c1ccc(OC)cc1 | 7.38 | 7.60 | 7.25 | 7.44 | 7.69 | 7.51 | – | – |
| CC[C@H](C)CN(C[C@@H](O)[C@H](Cc1ccccc1)NC(=O)OCCN1CCNC1=O)S(=O)(=O)c1ccc(OC)cc1 | 6.95 | 7.02 | 6.88 | 6.87 | 7.24 | 7.07 | – | – |
| CC[C@H](C)CN(C[C@@H](O)[C@H](Cc1ccccc1)NC(=O)OCCN1CCOC1=O)S(=O)(=O)c1ccc(OC)cc1 | 7.25 | 7.36 | 7.13 | 7.24 | 7.56 | 7.39 | – | – |
| CC[C@H](C)CN(C[C@@H](O)[C@H](Cc1ccccc1)NC(=O)O[C@@H]1CCOC1=O)S(=O)(=O)c1ccc(OC)cc1 | – | – | – | – | – | – | 7.45 | – |
| CC[C@H](C)CN(C[C@@H](O)[C@H](Cc1ccccc1)NC(=O)OC[C@@H]1CCC(=O)N1)S(=O)(=O)c1ccc(OC)cc1 | 7.43 | 7.19 | 7.14 | 7.36 | 7.41 | 7.36 | – | – |
